Data on eight compounds can be found in publication PMC4857052 (Molecular pharmacology, 2012).

The EC50 is the concentration at which the effect is half-maximal. In general, Ki refers to a measure of affinity in units of concentration, obtained from inhibition or displacement. The Km is the substrate concentration at which the rate is half of its maximum.

One data set relates to 5F-2′dURes cells. Put plainly: Metabolomic analysis of treated 5F-2′dURes cells. It is filed as cell-based, Trypanosoma brucei brucei. As to conditions: 100 μM, 8 hours.
The next data set deals with 5F-2′dURes T. b. brucei. In words: Alamar blue drug sensitivity assay, 5F-2′dURes. It is filed as cell-based, Trypanosoma brucei brucei. Put shortly:
(§1)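 Bloodstream-form T. b. brucei s427 grown in HMI-9 with 10% FBS at 37°C under 5% CO2. Resistant lines were made by months of stepwise-increasing exposure to the analog, then cloned by limiting dilution. Viability was read by resazurin (Alamar blue) reduction. Thymidine rescue was tested by adding 100 μM thymidine.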

A further data set deals with 5FOARes T. b. brucei. Put plainly: Alamar blue drug sensitivity assay, 5FOARes. It is filed as cell-based, Trypanosoma brucei brucei. In short, it runs like this:
as §1
In general terms: The colour change of resazurin is a common sign of viable cells or microbes.

In data set [1] the test system is variant surface glycoprotein. Put plainly: Effect on glycosylation / variant surface glycoprotein content. As to conditions: 100 μM. It is filed as cell-based, Trypanosoma brucei brucei.
For another data set, the system named is 5FURes T. b. brucei. Put plainly: Alamar blue drug sensitivity assay, 5FURes. It counts as cell-based, Trypanosoma brucei brucei. Put shortly: as §1
The test system of data set [2] is T. b. brucei bloodstream forms strain 427 WT. Put plainly: Alamar blue drug sensitivity assay, wild-type. The conditions noted are these: for EC50: Trypanosoma brucei. It counts as cell-based, Trypanosoma brucei brucei. Put shortly: as §1
Data set [3] deals with DNA of T. brucei bloodstream forms. In words: Incorporation into DNA. It is filed as cell-based, Trypanosoma brucei brucei. The conditions noted are these: 100 μM, 12 hours; natural deoxynucleotides 500-5000-fold above detection limit. Put shortly:
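Bloodstream forms were exposed to 100 μM test compound for 12 h (37°C, 5% CO2), with untreated parallel controls. DNA was extracted by SDS/RNase A lysis overnight at 37°C and phenol/chloroform, then digested with 1000 units exonuclease III at 37°C for 48 h. The digest was mixed 1:3 with acetonitrile, centrifuged, and the supernatant analysed by HILIC–high-resolution LC-MS.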

For data set [4], the system named is TbT1 (P1-type nucleoside transporter). In words: [3H]-thymidine transport in bloodstream forms. It is filed as cell-based, Trypanosoma brucei brucei. The conditions noted are these: for effect on [3H]-thymidine transport (in words): bloodstream forms.
The target in the next data set is TbU2. The conditions noted are these: read-out: Ki, U2; procyclic forms (PCF); ref De Koning and Jarvis (1998), Papageorgiou et al. (2005), Gudin et al. (2006); cited from earlier work.
Another data set has as its target TbU1. As to conditions: procyclic forms (PCF), ref De Koning and Jarvis (1998), Papageorgiou et al. (2005), Gudin et al. (2006), cited from earlier work; for Ki, U1 / Ki: NE = no effect on uptake at concentration indicated; for Ki: read-out: Ki, U1.
The target of another data set is TbU3. Put plainly: [3H]-uridine transport in bloodstream forms. It counts as cell-based, Trypanosoma brucei brucei. The conditions noted are these: 2.5 μM [3H]-uridine.
A further data set relates to TbU3 uracil transporter. Put plainly: [3H]-uracil transport in bloodstream forms. It counts as cell-based, Trypanosoma brucei brucei. As to conditions: for Km: read-out: Km, U3, bloodstream forms (BSF), Km of the permeant itself.
Data set [5] concerns s427WT T. b. brucei bloodstream forms. In words: Kinetic parameters of pyrimidine transport in wild-type bloodstream forms. It is filed as cell-based, Trypanosoma brucei brucei. The conditions noted are these: [3H]-permeant; strain s427WT. Put shortly:
(§2)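 Log-phase cells were washed into HEPES/bicarbonate glucose buffer (pH 7.3) at 1 × 10^8/ml and mixed with an equal volume of [3H]-permeant, with or without unlabeled competitor, at ambient temperature. Uptake was stopped with ice-cold buffer containing saturating unlabeled permeant, then cells were spun through oil. Counts were corrected for nonspecific binding and Km, Vmax and Ki obtained by curve fitting. Runs were in triplicate. Thymidine: 10 μM label, 15 min. Orotic acid: 10 min.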

Another data set concerns 5-FURes T. b. brucei. Put plainly: Pyrimidine transport in 5-FURes bloodstream forms. It is filed as cell-based, Trypanosoma brucei brucei.
In data set [6] the test system is T. b. brucei bloodstream forms. In words: [3H]-orotic acid uptake, wild-type bloodstream forms. It is filed as cell-based, Trypanosoma brucei brucei.
In another data set the test system is 5-FOARes trypanosomes. Put plainly: [3H]-orotic acid uptake, 5-FOARes versus wild-type. It is filed as cell-based, Trypanosoma brucei brucei. The conditions noted are these: over 10 min; two experiments. In short, it runs like this: as §2
A further data set has as its system 5F-2′dURes trypanosomes. In words: [3H]-thymidine uptake in 5F-2′dURes. It is filed as cell-based, Trypanosoma brucei brucei. In short, it runs like this:
as §2

Data set [7] has as its target P1-type nucleoside transporter. Put plainly: [3H]-inosine uptake in bloodstream forms. It counts as cell-based, Trypanosoma brucei brucei. In short, it runs like this:
as §2

Data set [8] deals with T. b. brucei bloodstream forms. In words: Uptake of other radiolabeled pyrimidines by wild-type bloodstream forms. It is filed as cell-based, Trypanosoma brucei brucei. As to conditions: over 15 min; 2.5 μM [3H]-2′-deoxycytidine, 0.25 μM [3H]-cytosine, 1 μM [3H]-thymine.
[9] abbreviates: resistance factor: IC50(resistant clone)/IC50(WT).

Several values for one entry are separate records, joined by “and”; a condition that tells them apart may be missing. Identical values can stand only once. Like-named read-outs stand apart in the source and are kept apart here.

Take `O=c1[nH]c(=O)n([C@H]2C[C@H](O)[C@@H](CO)O2)cc1F` [5Fl-2’-dUrd, 5-fluoro-2′-deoxyuridine]: in the data set on 5F-2′dURes cells, the “increase in dUMP in treated 5F-2′dURes cells relative to untreated wild-type cells” value is given as “two-fold”. Besides, the “reduction of sensitivity by addition of 100 μM thymidine” value in the data set with 5F-2′dURes T. b. brucei (5F-2′dURes cells) is listed as greater than 600 fold; in data set [2] (wild-type) it was 24 fold. Also, the EC50 in the data set on 5F-2′dURes T. b. brucei (Trypanosoma brucei, read-out: EC50, 5F-2′dURes, Mean) is 4300 µM; in the data set on 5FOARes T. b. brucei (Trypanosoma brucei, read-out: EC50, 5FOARes, Mean) it was 31 µM; with 5FURes T. b. brucei (Trypanosoma brucei, read-out: EC50, 5FURes, Mean) it was 3.2 µM; in data set [2] (read-out: EC50, WT, Mean, Alamar blue assay, wild-type sensitive control strain), 5.2 µM; in data set [2] (wild-type, thymidine-free HMI-9 with 100 μM thymidine added), 18.6 ± 3 µM; in data set [2] (wild-type, thymidine-free version of HMI-9), 0.77 ± 0.3 µM. For the same compound, the “RF, 5F-2′dURes” value in the data set on 5F-2′dURes T. b. brucei (setting [9]) is recorded as 825. Besides, in the data set with 5FOARes T. b. brucei (setting [9]), the “RF, 5FOARes” value was found to be 5.9. For the same compound, the “changes in variant surface glycoprotein content” value in data set [1] was “no detectable changes”. Further, the “RF, 5FURes” value with 5FURes T. b. brucei (setting [9]) is 0.61. Besides, the “5F-dUMP in DNA digest” value in data set [3] is listed as “No 5F-dUMP was detected”.

With `Nc1ccn([C@@H]2O[C@H](CO)[C@@H](O)[C@H]2O)c(=O)n1` [Cytidine], in [4], the “effect on [3H]-thymidine transport (in words)” value (from here on “effect”) is “little or no effect”. In addition, the Ki on TbU2 was 0.057 ± 0.019 µM. Moreover, the “Ki, U1” value at TbU1 is on record as “NE, 1000”.

As for `O=c1cc[nH]c(=O)[nH]1` [Uracil], the Ki at TbU3 (read-out: Ki for inhibition of [3H]-uridine uptake, n = 3) is 1.6 ± 0.2 µM. For the same compound, the “effect” value in [4] is on record as “failing to reach 50% inhibition even at 2.5 mM”. Moreover, the Km with TbU1 (read-out: Km, U1, bold entry) was 0.46 ± 0.09 µM; in the data set with TbU3 uracil transporter it was 0.54 ± 0.11 µM; in [5], 1.5 ± 0.3 µM; in the data set on 5-FURes T. b. brucei ([3H]-permeant, strain 5-FURes), 0.66 ± 0.15 µM. In addition, the “reduction of [3H]-uracil transport by unlabeled uracil” value in the data set with TbU3 uracil transporter (0.15 μM [3H]-uracil, 1 mM unlabeled uracil) is on record as greater than 97%. For the same compound, in the data set on TbU3 uracil transporter (0.15 μM [3H]-uracil, linear for at least 120 s), the “rate of [3H]-uracil transport” value is 0.034 ± 0.002 pmol (10^7 cells)^−1s^−1. Also, the “Vmax of uracil transport” value with TbU3 uracil transporter (mean of six triplicate experiments) was 0.14 ± 0.03 pmol × 10^7 cells^−1 × s^−1. Further, the Vmax in [5] was 0.27 ± 0.05 pmol (10^7 cells)^−1s^−1; in the data set on 5-FURes T. b. brucei ([3H]-permeant, strain 5-FURes), 0.16 ± 0.02 pmol (10^7 cells)^−1s^−1.

Turning to `O=C(O)c1cc(=O)[nH]c(=O)[nH]1` [Orotic acid], the “effect” value in data set [4] is “little or no effect”. The “uptake rate as fraction of the transport rate of [3H]-uracil and [3H]-5-FU” value in [6] is no more than 1%. Also, in the data set with 5-FOARes trypanosomes, the “reduction of [3H]-orotic acid uptake in 5-FOARes relative to wild-type” value was 68.1% and 62.8%.

Turning to `Cc1cn([C@H]2C[C@H](O)[C@@H](CO)O2)c(=O)[nH]c1=O` [Thymidine], in data set [4] (10 μM thymidine, 5-30 min), the “rate of [3H]-thymidine transport” value was 0.0015 ± 0.0003 pmol(10^7 cells)^−1s^−1. In addition, the Km was 1240 ± 310 µM in [4] (read-out: Km, T1, bloodstream forms (BSF)); 22 ± 3 µM in the data set on 5F-2′dURes trypanosomes (read-out: Km of [3H]-thymidine uptake, 10 μM [3H]-thymidine); 1240 ± 310 µM in [5]. The “increase in thymidine affinity relative to wild-type” value with 5F-2′dURes trypanosomes is given as greater than 50 fold. In addition, the “increase in transport efficiency relative to wild-type” value in the data set on 5F-2′dURes trypanosomes is reported as “six-fold”. The “Vmax of [3H]-thymidine uptake” value in the data set with 5F-2′dURes trypanosomes (10 μM [3H]-thymidine) is given as 0.013 ± 0.002 pmol(10^7 cells)^−1s^−1. Besides, the Ki on TbU2 was 0.38 ± 0.07 µM; in [7] (read-out: Ki for inhibition of inosine uptake, monophasic, n = 4) it was 214 ± 51 µM. In addition, the “Ki, U1” value on TbU1 is recorded as “NE, 1000”. In addition, in data set [5], the Vmax is 0.067 ± 0.008 pmol (10^7 cells)^−1s^−1.

As to `O=c1ccn([C@@H]2O[C@H](CO)[C@@H](O)[C@H]2O)c(=O)[nH]1` [Uridine], in the data set on TbU3 (0-30 min), the “rate of [3H]-uridine transport” value is reported as 0.0043 ± 0.0003 pmol(10^7 cells)^−1s^−1. Also, the Ki at TbU1 is 33 ± 5 µM; at 5-FURes T. b. brucei (read-out: Ki for [3H]-uracil transport in 5-FURes, n = 3) it was roughly 10000 µM. The “inhibition of [3H]-uracil uptake” value in the data set with TbU3 uracil transporter (10 mM of the nucleoside, 0.15 μM [3H]-uracil) is recorded as ~ 50%. For the same compound, the Km (with TbU3 uracil transporter; in [5]) was 9500 ± 2700 µM each time. Besides, the Vmax in data set [5] is 16 ± 4 pmol (10^7 cells)^−1s^−1.

Consider `O=c1[nH]cnc2c1ncn2[C@@H]1O[C@H](CO)[C@@H](O)[C@H]1O` [Inosine], for which the “Ki, U1” value on TbU1 is reported as “NE, 1000”. Besides, in data set [7] (read-out: Km of inosine uptake, n = 3), the Km worked out at 0.89 ± 0.15 µM.

For `Cc1c[nH]c(=O)[nH]c1=O` [Thymine], in data set [4], the “effect” value is “little or no effect”. Also, in [8], the “accumulation of radiolabeled permeant (in words)” value is “did not detectably accumulate”. The Ki at TbU1 was greater than 1000 µM.
